Test results published in ChEMBL document CHEMBL4219021, “Discovery of a Small-Molecule Degrader of Bromodomain and Extra-Terminal (BET) Proteins with Picomolar Cellular Potencies and Capable of Achieving Tumor Regression” (J Med Chem, 2018).
Active and inactive are the calls of the source. The rule behind the calls is not given here.

What was measured:
Mus musculus [1] = test: Toxicity in SCID mouse xenografted with human RS4:11 cells assessed as body weight loss at 5 mg/kg, iv […] administered every other day three times per week for 3 weeks; assay type: organism-based; conditions: in vivo, 504 h
Procedure, shortened: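 SCID mice carried subcutaneous dorsal RS4;11 xenografts (5 × 10⁶ cells in 50% Matrigel). Once tumors reached ∼100 mm³, mice were randomized to treatment or vehicle. Dosing was 5 mg/kg iv every other day, three times weekly, for 3 weeks. Animals were checked daily for toxicity and weighed 2–3 times weekly during treatment, then at least weekly afterward.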

[2] = target: T1, Protein cereblon/Bromodomain-containing protein 2/Cullin-4A (Homo sapiens) (UniProt P25440+Q96SW2+Q13619); test: Induction of cereblon/cullin 4A-mediated BRD2 degradation in human RS4:11 cells after 3 hrs by Western blot method; assay type: cell-based
T1 sequence (P25440 whole entry, looked up): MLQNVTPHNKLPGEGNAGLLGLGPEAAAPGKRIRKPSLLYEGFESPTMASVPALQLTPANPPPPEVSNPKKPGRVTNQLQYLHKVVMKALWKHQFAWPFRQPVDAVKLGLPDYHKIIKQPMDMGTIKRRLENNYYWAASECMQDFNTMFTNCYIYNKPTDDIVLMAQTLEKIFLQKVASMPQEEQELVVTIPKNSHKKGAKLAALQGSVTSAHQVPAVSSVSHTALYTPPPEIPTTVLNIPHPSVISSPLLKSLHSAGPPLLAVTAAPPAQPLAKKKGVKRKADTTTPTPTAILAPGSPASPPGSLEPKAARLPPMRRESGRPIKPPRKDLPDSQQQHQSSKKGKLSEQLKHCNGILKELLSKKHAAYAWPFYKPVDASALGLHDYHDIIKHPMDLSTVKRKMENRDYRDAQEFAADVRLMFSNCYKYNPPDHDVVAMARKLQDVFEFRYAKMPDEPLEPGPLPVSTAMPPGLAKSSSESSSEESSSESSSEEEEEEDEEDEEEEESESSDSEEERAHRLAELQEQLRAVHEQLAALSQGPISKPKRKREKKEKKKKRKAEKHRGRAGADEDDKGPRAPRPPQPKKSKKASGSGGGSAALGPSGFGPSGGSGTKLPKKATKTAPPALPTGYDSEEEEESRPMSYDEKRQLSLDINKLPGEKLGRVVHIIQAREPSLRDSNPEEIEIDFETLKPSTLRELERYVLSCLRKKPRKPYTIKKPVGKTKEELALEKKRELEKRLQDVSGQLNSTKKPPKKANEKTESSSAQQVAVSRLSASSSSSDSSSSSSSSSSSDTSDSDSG
T1 sequence (Q13619 whole entry, looked up): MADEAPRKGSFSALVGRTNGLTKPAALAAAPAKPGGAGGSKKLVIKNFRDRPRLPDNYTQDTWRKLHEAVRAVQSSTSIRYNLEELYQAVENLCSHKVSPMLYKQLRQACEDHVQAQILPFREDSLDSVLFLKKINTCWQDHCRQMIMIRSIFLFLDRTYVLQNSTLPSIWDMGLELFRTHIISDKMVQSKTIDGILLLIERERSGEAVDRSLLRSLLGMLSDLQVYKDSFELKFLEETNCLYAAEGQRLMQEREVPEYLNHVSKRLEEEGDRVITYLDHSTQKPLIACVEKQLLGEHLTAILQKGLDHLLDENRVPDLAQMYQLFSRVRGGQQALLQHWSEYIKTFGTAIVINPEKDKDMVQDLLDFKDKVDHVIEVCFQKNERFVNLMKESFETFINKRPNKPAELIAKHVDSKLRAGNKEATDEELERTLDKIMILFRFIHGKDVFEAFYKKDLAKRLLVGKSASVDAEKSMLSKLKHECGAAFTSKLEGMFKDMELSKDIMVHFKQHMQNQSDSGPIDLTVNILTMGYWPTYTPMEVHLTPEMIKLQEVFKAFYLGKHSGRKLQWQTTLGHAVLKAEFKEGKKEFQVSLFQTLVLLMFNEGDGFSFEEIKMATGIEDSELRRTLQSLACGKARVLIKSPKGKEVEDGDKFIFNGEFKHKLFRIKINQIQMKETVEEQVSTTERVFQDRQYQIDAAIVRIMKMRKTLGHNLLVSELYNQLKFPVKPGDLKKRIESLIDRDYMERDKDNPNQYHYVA
T1 sequence (Q96SW2 whole entry, looked up): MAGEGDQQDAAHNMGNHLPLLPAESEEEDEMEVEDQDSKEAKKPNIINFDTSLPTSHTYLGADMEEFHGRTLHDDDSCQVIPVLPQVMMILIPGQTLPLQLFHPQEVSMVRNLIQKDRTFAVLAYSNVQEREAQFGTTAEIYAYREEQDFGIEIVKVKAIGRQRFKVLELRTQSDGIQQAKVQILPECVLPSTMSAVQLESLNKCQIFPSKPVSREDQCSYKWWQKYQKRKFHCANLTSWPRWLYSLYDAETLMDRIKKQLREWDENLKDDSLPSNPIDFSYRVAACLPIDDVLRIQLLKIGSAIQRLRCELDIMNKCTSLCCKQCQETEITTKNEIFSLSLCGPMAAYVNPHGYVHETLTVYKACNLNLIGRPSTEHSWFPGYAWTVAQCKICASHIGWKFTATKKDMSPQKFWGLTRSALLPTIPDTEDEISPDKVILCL
Procedure, shortened: (§1)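 RS4;11 cells (2 × 10⁶/well) treated for 3 h at the indicated concentrations. Lysed in RIPA with protease inhibitors and immunoblotted for BRD2, BRD3 and BRD4 with specific antibodies.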

[3] = Drug metabolism in mouse liver microsomes assessed as metabolite m3 formation at 10 uM after 20 to 40 mins in presence of beta-NADPH […]; assay type: ADME, microsome
Mus musculus [4] = test: In vivo induction of cereblon/cullin 4A-mediated BET degradation in tumor of SCID mouse xenografted with human RS4:11 cells assessed as downregulation of c-Myc level at 5 mg/kg, iv administered as single dose measured up to 6 hrs by Western blot method; assay type: functional, organism-based
Procedure, shortened: (§2)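 SCID mice bearing subcutaneous RS4;11 tumors received a single 5 mg/kg iv dose. Sacrificed at 1, 3, 6 and 24 h, with vehicle controls at 6 h, two mice per time point. Tumors ground in liquid nitrogen and lysed in CHAPS buffer, then immunoblotted for BRD2/3/4, c-Myc, PARP/cleaved PARP and caspase-3/cleaved caspase-3. Actin served as loading control.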

RS4-11 = test: Induction of apoptosis in human RS4:11 cells at 3 to 10 nM after 24 hrs by Annexin-V/propidium iodide staining based flow cytometry; assay type: functional, cell-based
Procedure, shortened: (§3)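 RS4;11 or MOLM-13 cells treated with compound for 24 h, then analyzed by flow cytometry. Cell cycle read by propidium iodide staining and apoptosis by annexin V/propidium iodide staining.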

MOLM-13 = test: Induction of cell cycle arrest in human MOLM13 cells after 24 hrs by propidium iodide staining based flow cytometry; assay type: functional; procedure, shortened: as §3
[5] = target: T1, Protein cereblon/Bromodomain-containing protein 2/Cullin-4A (Homo sapiens); test: Induction of cereblon/cullin 4A-mediated BRD2 degradation in human RS4:11 cells at 0.1 nM after 24 hrs by Western blot method; assay type: cell-based
Procedure, shortened: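 RS4;11 cells (2 × 10⁶/well) treated for 24 h at the indicated concentrations. Lysed in RIPA with protease inhibitors and immunoblotted for BRD2, BRD3, BRD4, c-Myc and PARP, with GAPDH as loading control.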

Mus musculus [6] = test: Increase in caspase-3 cleavage in tumor of SCID mouse xenografted with human RS4:11 cells at 5 mg/kg administered as single dose measured up to 6 hrs by Western blot method; assay type: functional, organism-based; procedure, shortened: as §2
Mus musculus [7] = test: Increase in PARP cleavage in tumor of SCID mouse xenografted with human RS4:11 cells at 5 mg/kg administered as single dose measured up to 6 hrs by Western blot method; assay type: functional, organism-based; procedure, shortened: as §2
[8] = target: T1, Protein cereblon/Bromodomain-containing protein 2/Cullin-4A (Homo sapiens); test: Induction of cereblon/cullin 4A-mediated BRD2 degradation in human RS4:11 cells at 1 nM after 3 hrs in presence of NAE inhibitor MLN4924 by Western blot method; assay type: cell-based
[9] = target: T2, Protein cereblon/Bromodomain-containing protein 3/Cullin-4A (Homo sapiens) (UniProt Q15059+Q96SW2+Q13619); test: Induction of cereblon/cullin 4A-mediated BRD3 degradation in human RS4:11 cells after 3 hrs by Western blot method; assay type: cell-based; procedure, shortened: as §1
T2 sequence (Q13619 whole entry, looked up): as the sequence (Q13619 whole entry, looked up) above
T2 sequence (Q15059 whole entry, looked up): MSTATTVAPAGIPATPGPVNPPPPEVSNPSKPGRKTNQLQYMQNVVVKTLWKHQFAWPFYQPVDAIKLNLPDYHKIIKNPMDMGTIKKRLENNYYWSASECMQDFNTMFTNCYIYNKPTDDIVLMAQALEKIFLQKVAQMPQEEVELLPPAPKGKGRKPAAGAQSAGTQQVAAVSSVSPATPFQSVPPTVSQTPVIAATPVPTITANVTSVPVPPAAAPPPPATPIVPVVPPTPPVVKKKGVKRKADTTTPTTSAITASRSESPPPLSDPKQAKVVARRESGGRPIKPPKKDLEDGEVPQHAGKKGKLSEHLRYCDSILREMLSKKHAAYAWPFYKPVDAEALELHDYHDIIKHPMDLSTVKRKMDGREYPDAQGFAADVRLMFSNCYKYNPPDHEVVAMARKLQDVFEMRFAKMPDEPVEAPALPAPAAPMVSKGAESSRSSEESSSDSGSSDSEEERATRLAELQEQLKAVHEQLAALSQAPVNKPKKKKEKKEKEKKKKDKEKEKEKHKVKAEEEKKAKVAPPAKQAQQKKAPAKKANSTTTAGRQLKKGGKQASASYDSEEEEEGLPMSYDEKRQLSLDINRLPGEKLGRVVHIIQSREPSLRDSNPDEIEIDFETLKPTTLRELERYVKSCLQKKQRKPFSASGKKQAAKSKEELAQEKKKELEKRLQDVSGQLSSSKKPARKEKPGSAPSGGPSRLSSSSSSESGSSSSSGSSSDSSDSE
T2 sequence (Q96SW2 whole entry, looked up): as the sequence (Q96SW2 whole entry, looked up) above

[10] = target: T2, Protein cereblon/Bromodomain-containing protein 3/Cullin-4A (Homo sapiens); test: Induction of cereblon/cullin 4A-mediated BRD3 degradation in human RS4:11 cells at 1 nM after 3 hrs in presence of BET inhibitor 4-((3-Cyclopropyl-1-ethyl-1H-pyrazol-5-yl)amino)-7-(3,5-dimethylisoxazol-4-yl)-6-methoxy-N-methyl-9H-pyrimido[4,5-b]-indole-2-carboxamide by Western blot method; assay type: cell-based

Activity [2]: Dose-dependent effect | Drug metabolism [3]: Metabolite_Detected | Activity [5]: Active | Activity [8]: inactive | Activity [9]: Dose-dependent effect | Activity [10]: inactive
Structure (SMILES): CCn1nc(C2CC2)cc1Nc1nc(C(=O)NCCCCCc2cccc3c2CN(C2CCC(=O)NC2=O)C3=O)nc2[nH]c3cc(-c4c(C)noc4C)c(OC)cc3c12 (configuration not stated)
Activity (Mus musculus [1]): Non-Toxic | Activity (Mus musculus [4]): Active | Activity (RS4-11): Active | Activity (MOLM-13): Dose-dependent effect | Activity (Mus musculus [6]): Active | Activity (Mus musculus [7]): Active
